According to ChEMBL document CHEMBL4177755, “Combating Drug-Resistant Fungi with Novel Imperfectly Amphipathic Palindromic Peptides” (J Med Chem, 2018):
Converted amounts (≈) assume the structure as drawn. The source made the active and inactive calls. No cut-off for these calls is given here. Bridge positions count the residues as written; N and C are the ends. Square brackets hold non-standard residues; d marks the D form. Peptide text beside a SMILES is read from it. * marks the point of attachment. X1 = CC[C@H](C)CCCCC(=O)*; Dab = NCC[C@H](N)C(=O)O

Key:
[1] = test system: Salmonella typhimurium; assay: Bactericidal activity against Salmonella typhimurium ATCC 14028; type: functional, Salmonella enterica subsp. enterica serovar Typhimurium; conditions: Salmonella enterica, read-out: MBC99.9
Summary of the method: (§1)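 Wells from the 24 h, 37 °C MHB microdilution plates (bacteria at a final (0.5−1) × 10^5 CFU/mL; peptide diluted in 0.2% BSA) were plated on agar and incubated overnight. MBC is the lowest concentration killing >99.9% of cells. Each test was reproduced at least 3 times.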

[2] = test system: Staphylococcus epidermidis; assay: Antibacterial activity against Staphylococcus epidermidis ATCC 12228 after 24 hrs; type: functional; conditions: ATCC 12228, 24 h
Summary of the method: (§2)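 Broth microdilution. Mid-log bacteria in MHB at a final (0.5−1) × 10^5 CFU/mL were mixed with equal volumes of peptide serially diluted in 0.2% BSA. Plates were incubated 24 h at 37 °C and read at A492. MIC is the lowest concentration inhibiting 95% of growth. Each test was repeated at least 3 times.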

[3] = test system: Escherichia coli; assay: Antibacterial activity against Escherichia coli ATCC 25922 after 18 hrs in presence of 12.5% human heat-inactivated serum by broth dilution method; type: functional; conditions: ATCC 25922, 18 h
[4] = test system: Staphylococcus aureus; assay: Antibacterial activity against Staphylococcus aureus ATCC 29213 after 24 hrs; type: functional; conditions: ATCC 29213, 24 h
Summary of the method: (§3)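 Modified NCCLS broth microdilution. Mid-log bacteria at (0.5−1) × 10^5 CFU/mL in MHB were mixed 1:1 with peptide serially diluted in 0.2% BSA and incubated 24 h at 37 °C. Absorbance was read at 492 nm; MIC is the lowest concentration inhibiting 95% of growth. At least 3 repeats.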

[5] = test system: Staphylococcus aureus; assay: Antibacterial activity against methicillin-resistant Staphylococcus aureus ATCC 4330 after 24 hrs; type: functional; conditions: ATCC 4330, 24 h; summary of the method: as §3
[6] = Bactericidal activity against Salmonella pullorum ATCC 7913; type: functional, Salmonella enterica subsp. enterica serovar Pullorum; conditions: Salmonella enterica, read-out: MBC99.9; summary of the method: as §1
[7] = Antibacterial activity against Salmonella pullorum ATCC 7913 after 24 hrs; type: functional, Salmonella enterica subsp. enterica serovar Pullorum; conditions: Salmonella enterica, ATCC 7913, 24 h; summary of the method: as §2
[8] = test system: Escherichia coli; assay: Antibacterial activity against Escherichia coli ATCC 25922 after 18 hrs in presence of ZnCl2 by broth dilution method; type: functional; conditions: ATCC 25922, 18 h
[9] = test system: Escherichia coli; assay: Antibacterial activity against Escherichia coli ATCC 25922 after 18 hrs in presence of 50% human heat-inactivated serum by broth dilution method; type: functional; conditions: ATCC 25922, 18 h
[10] = test system: Escherichia coli; assay: Antibacterial activity against Escherichia coli ATCC 25922 after 24 hrs; type: functional; conditions: ATCC 25922, 24 h; summary of the method: as §2
[11] = test system: Escherichia coli; assay: Antibacterial activity against Escherichia coli ATCC 25922 after 18 hrs in presence of NaCl by broth dilution method; type: functional; conditions: ATCC 25922, 18 h
[12] = test system: Escherichia coli; assay: Bactericidal activity against Escherichia coli ATCC 25922; type: functional; conditions: read-out: MBC99.9; summary of the method: as §1
[13] = test system: Staphylococcus aureus; assay: Bactericidal activity against methicillin-resistant Staphylococcus aureus ATCC 4330; type: functional; conditions: read-out: MBC99.9
Summary of the method: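 Bacteria at (0.5−1) × 10^5 CFU/mL in MHB were exposed to serially diluted peptide (0.2% BSA) for 24 h at 37 °C, then 50 μL aliquots were plated on agar overnight. MBC is the lowest concentration killing >99.9% of cells. At least 3 repeats.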

[14] = test system: Staphylococcus epidermidis; assay: Bactericidal activity against Staphylococcus epidermidis ATCC 12228; type: functional; conditions: read-out: MBC99.9; summary of the method: as §1
[15] = test system: Escherichia coli; assay: Antibacterial activity against Escherichia coli ATCC 25922 after 18 hrs in presence of KCl by broth dilution method; type: functional; conditions: ATCC 25922, 18 h
[16] = test system: Escherichia coli; assay: Bactericidal activity against Escherichia coli 1005; type: functional; conditions: read-out: MBC99.9; summary of the method: as §1
[17] = test system: Escherichia coli; assay: Antibacterial activity against Escherichia coli 1005 after 24 hrs; type: functional; conditions: Escherichia coli, 1005, 24 h; summary of the method: as §2
[18] = test system: Salmonella typhimurium; assay: Antibacterial activity against Salmonella typhimurium ATCC 14028 after 24 hrs; type: functional, Salmonella enterica subsp. enterica serovar Typhimurium; conditions: Salmonella enterica, ATCC 14028, 24 h; summary of the method: as §2
[19] = test system: Escherichia coli; assay: Antibacterial activity against Escherichia coli ATCC 25922 after 18 hrs in presence of FeCl3 by broth dilution method; type: functional; conditions: ATCC 25922, 18 h
[20] = test system: Staphylococcus aureus; assay: Bactericidal activity against Staphylococcus aureus ATCC 25923; type: functional; conditions: read-out: MBC99.9; summary of the method: as §1
[21] = test system: Escherichia coli; assay: Antibacterial activity against Escherichia coli ATCC 25922 after 18 hrs in presence of MgCl2 by broth dilution method; type: functional; conditions: ATCC 25922, 18 h
[22] = test system: Escherichia coli; assay: Antibacterial activity against Escherichia coli ATCC 25922 after 18 hrs in presence of 25% human heat-inactivated serum by broth dilution method; type: functional; conditions: ATCC 25922, 18 h
[23] = test system: Staphylococcus aureus; assay: Bactericidal activity against Staphylococcus aureus ATCC 29213; type: functional; conditions: read-out: MBC99.9; summary of the method: as §1
[24] = test system: Escherichia coli; assay: Antibacterial activity against Escherichia coli ATCC 25922 after 18 hrs in presence of CaCl2 by broth dilution method; type: functional; conditions: ATCC 25922, 18 h
[25] = test system: Staphylococcus aureus; assay: Antibacterial activity against Staphylococcus aureus ATCC 25923 after 24 hrs; type: functional; conditions: ATCC 25923, 24 h; summary of the method: as §3
[26] = test system: Escherichia coli; assay: Antibacterial activity against Escherichia coli ATCC 25922 after 18 hrs in presence of NH4Cl by broth dilution method; type: functional; conditions: ATCC 25922, 18 h
[27] = test system: Lipid bilayer; assay: Binding affinity to phosphatidylcholine/cholesterol large unilamellar vesicle assessed as induction of calcein leakage at 2 to 32 uM after 15 mins by spectrofluorophotometric method; conditions: 0.25 h
Summary of the method: (§4)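 Large unilamellar vesicles were made from PG/CL/PE (2:1:7), PC/PE/PI/ergosterol (5:4:1:2) or PC/cholesterol (10:1), loaded with 70 mM calcein in Tris/NaCl/EDTA buffer at pH 7.4, frozen and thawed 20 times, and extruded through 100 nm filters. Free dye was removed by gel filtration, and peptide-induced calcein release was measured.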

[28] = test system: Lipid bilayer; assay: Binding affinity to phosphatidylglycerol/cardiolipin/phosphatidylethanolamine large unilamellar vesicle assessed as induction of calcein leakage at 2 to 32 uM after 15 mins by spectrofluorophotometric method; summary of the method: as §4

## CC[C@H](C)CCCCC(=O)N[C@@H](CCN)C(=O)N[C@H](C(=O)N[C@@H](CCN)C(=O)N[C@H]1CCNC(=O)[C@H]([C@@H](C)O)NC(=O)[C@H](CCN)NC(=O)[C@H](CCN)NC(=O)[C@H](CC(C)C)NC(=O)[C@@H](Cc2ccccc2)NC(=O)[C@H](CCN)NC1=O)[C@@H](C)O (X1-[Dab]T[Dab][Dab][Dab][dF]L[Dab][Dab]T; lactam 4-C)
[1]
  MBC: 2 µM (≈ 2.41 µg/mL)
[2]
  MIC95: 32 µM (≈ 38.5 µg/mL)
[3]
  MIC: 2 µM
[4]
  MIC95: 64 µM (≈ 77 µg/mL)
[5]
  MIC95: 64 µM (≈ 77 µg/mL)
[6]
  MBC: 2 µM (≈ 2.41 µg/mL)
[7]
  MIC95: 1 µM (≈ 1.2 µg/mL)
[8]
  MIC: 2 µM
[9]
  MIC: 4 µM
[10]
  MIC95: 2 µM (≈ 2.41 µg/mL)
[11]
  MIC: 8 µM
[12]
  MBC: 4 µM (≈ 4.81 µg/mL)
[13]
  MBC: 64 µM (≈ 77 µg/mL)
[14]
  MBC: 32 µM (≈ 38.5 µg/mL)
[15]
  MIC: 2 µM
[16]
  MBC: 2 µM (≈ 2.41 µg/mL)
[17]
  MIC95: 1 µM (≈ 1.2 µg/mL)
[18]
  MIC95: 2 µM (≈ 2.41 µg/mL)
[19]
  MIC: 2 µM
[20]
  MBC: 64 µM (≈ 77 µg/mL)
[21]
  MIC: 4 µM
[22]
  MIC: 2 µM
[23]
  MBC: 64 µM (≈ 77 µg/mL)
[24]
  MIC: 2 µM
[25]
  MIC95: 32 µM (≈ 38.5 µg/mL)
[26]
  MIC: 2 µM

## O=C(O)c1cn(C2CC2)c2cc(N3CCNCC3)c(F)cc2c1=O [CIPROFLOXACIN]
[1]
  MBC: 16 µM (≈ 5.3 µg/mL)
[27]
  Activity: Not Active
[28]
  Activity: inactive
[2]
  MIC95: 2 µM (≈ 0.663 µg/mL)
[3]
  MIC: 2 µM
[4]
  MIC95: 4 µM (≈ 1.33 µg/mL)
[5]
  MIC95: 1 µM (≈ 0.331 µg/mL)
[6]
  MBC: 4 µM (≈ 1.33 µg/mL)
[7]
  MIC95: 2 µM (≈ 0.663 µg/mL)
[8]
  MIC: 2 µM
[9]
  MIC: 4 µM
[10]
  MIC95: 2 µM (≈ 0.663 µg/mL)
[11]
  MIC: 2 µM
[12]
  MBC: 4 µM (≈ 1.33 µg/mL)
[13]
  MBC: 1 µM (≈ 0.331 µg/mL)
[14]
  MBC: 4 µM (≈ 1.33 µg/mL)
[15]
  MIC: 2 µM
[16]
  MBC: 4 µM (≈ 1.33 µg/mL)
[17]
  MIC95: 2 µM (≈ 0.663 µg/mL)
[18]
  MIC95: 8 µM (≈ 2.65 µg/mL)
[19]
  MIC: 4 µM
[20]
  MBC: 8 µM (≈ 2.65 µg/mL)
[21]
  MIC: 8 µM
[22]
  MIC: 2 µM
[23]
  MBC: 4 µM (≈ 1.33 µg/mL)
[24]
  MIC: 8 µM
[25]
  MIC95: 8 µM (≈ 2.65 µg/mL)
[26]
  MIC: 2 µM
